Compound activity as filed in PubChem BioAssay.
B2AR ag: beta2AR agonists driving receptor internalization, primary screen, cell-based, FAP fluorogen, flow cytometry; Beta-2 adrenergic receptor (Homo sapiens), P07550; Am2.2-beta2AR cells; response, % (no concentration beside the values); 340,000 tested, 0.43% active; AID 504454, 2011;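 active means response above a set limit, near 3 SD of response in nonfluorescent compounds, cut at about 42% in these data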
ABHD5-PLIN5 inh: ABHD5-PLIN5 interaction inhibitors, primary screen, cell lysate, split luciferase complementation, luminescence; Split G. princeps luciferase complementation, 4 h; inhibition, % at 4 µM; 360,000 tested, 0.78% active; AID 602281, 2012;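 active means inhibition above the mean inhibition across every tested compound plus 3 SD, cut at about 22% in these data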;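 further: 0% = DMSO only wells and the 100% control is not disclosed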
NadD block: inhibitors of S. aureus NadD, primary screen, biochemical, colorimetric, uHTS. Nicotinate-nucleotide adenylyltransferase NadD (Staphylococcus aureus N315). purified NadD enzyme, colorimetric absorbance read-out. inhibition, % at 20 µM. 360,000 tested, 0.78% active. AID 602399, 2012; in the data active means inhibition above about 26%
SENP1 inh: human SENP1 catalytic domain inhibitors, primary screen, biochemical, FRET, uHTS; Sentrin-specific protease 1 (Homo sapiens), Q9P0U3; recombinant SENP1 catalytic domain, CyPet-SUMO1-YPet FRET cleavage; inhibition, % at 10 µM; 360,000 tested, 0.21% active;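 active means inhibition at least 30% at 10 µM, raw YFP signal under a set limit, fluorescence ratio 0.5 to 1.5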;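 further: 0% = enzyme with DMSO and 100% = no enzyme wells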
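Controls: no-enzyme wells low, DMSO-plus-enzyme wells high control. Test system: human recombinant His6-tagged SENP1 catalytic domain enzyme. Reagent: SFCypet-SUMO1-SFYpet FRET protein substrate, 25 nM final. Doses: one dose per compound, 10 µM, 0.5% DMSO. Detection: FRET, CFP and YFP emission. Timing: 50 min reaction at room temperature.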
GRK2 aptamer HTS: compounds blocking aptamer binding on GRK2 – biochemical, human GRK2, bead flow cytometry, HTS, primary screen; 330,000 tested, 0.59% active; AID 488847, 2010; FAM-aptamer displacement from GRK2; Beta-adrenergic receptor kinase 1 (Homo sapiens), P25098; inhibition of aptamer binding, % at 10 µM;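 active means inhibition of aptamer binding above 40%, roughly 3 SD of noise, on plates passing a quality check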;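 further: median bead fluorescence of bound FAM aptamer so fluorescent compounds give negative values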
Target sequence (P25098 whole entry, looked up): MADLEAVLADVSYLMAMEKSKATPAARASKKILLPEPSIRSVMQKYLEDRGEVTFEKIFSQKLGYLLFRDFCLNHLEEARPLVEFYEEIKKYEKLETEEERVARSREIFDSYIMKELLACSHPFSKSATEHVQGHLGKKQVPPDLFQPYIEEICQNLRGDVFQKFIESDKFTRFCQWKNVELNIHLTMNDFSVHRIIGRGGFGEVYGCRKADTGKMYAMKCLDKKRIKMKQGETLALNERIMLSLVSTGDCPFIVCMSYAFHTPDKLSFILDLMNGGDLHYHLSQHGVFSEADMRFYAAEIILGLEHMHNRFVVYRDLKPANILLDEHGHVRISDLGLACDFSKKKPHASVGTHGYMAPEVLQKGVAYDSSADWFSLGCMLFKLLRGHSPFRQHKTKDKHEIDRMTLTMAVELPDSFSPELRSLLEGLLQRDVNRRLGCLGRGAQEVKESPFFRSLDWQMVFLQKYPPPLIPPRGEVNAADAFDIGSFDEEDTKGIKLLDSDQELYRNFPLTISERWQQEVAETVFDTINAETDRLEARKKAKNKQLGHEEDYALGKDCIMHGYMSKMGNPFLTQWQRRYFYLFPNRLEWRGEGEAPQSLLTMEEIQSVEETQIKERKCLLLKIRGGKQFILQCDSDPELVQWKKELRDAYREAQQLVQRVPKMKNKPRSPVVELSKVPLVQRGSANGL
* marks the source's active call; other numbers are inactive results; · = no result given. This is a sample that favours compounds with a hit; in the whole collection about 2.5% have one here.

SMILES	B2AR ag	ABHD5-PLIN5 inh	NadD block	SENP1 inh	GRK2 aptamer HTS
COc1cccc(-n2nnnc2SCC(=O)Nc2ccccc2OC)c1	0	-3	-8	1	0
O=C(COc1ccccc1/C=C\c1nc(O)c([N+](=O)[O-])c(=O)[nH]1)Nc1ccccc1	1	23*	5	1	·
COc1ccc(NC(=O)c2cc(-c3ccc(C)o3)nc3ccccc23)cc1OC	9	34*	14	-5	0
COc1ccc(CNC(=O)COC(=O)c2c(NC(C)=O)sc(C)c2C)cc1	1	2	7	-2	0
COc1cccc(CNC(=O)c2ccc(NS(=O)(=O)c3ccc4[nH]c(=O)[nH]c4c3)cc2)c1	-13	3	-5	-2	4
COc1ccc(Nc2sc(C(=O)c3ccc(Cl)cc3)c(N)c2C(=O)Nc2ccccc2OC)cc1	-10	-2	17	3	0
Cc1cc(C)c(NC(=O)Cn2c(=O)n(Cc3ccco3)c(=O)c3ccccc32)c(C)c1	-5	43*	1	-3	0
CC(C)CCNC1=CC(=O)CC(c2ccccc2)C1 (centres undefined)	-10	1	-7	0	1
Cc1cc(C)nc(N/N=C/c2ccccc2OCc2ccc([N+](=O)[O-])cc2)n1	97*	2	6	-6	0
COc1ccc(/C=N\NC(=O)c2cc(O)c(O)c(O)c2)cc1COc1ccc(C(=O)OCC(C)C)cc1	17	6	60*	-3	4
CN(C)c1ccc(/C=C(/C#N)C(=O)Nc2nc3c(s2)CCN(Cc2ccccc2)C3)cc1	-452	6	57*	-34	·
CCOc1ccc(N=Cc2ccc([N+](=O)[O-])cc2)c(O)c1	·	-12	-5	39*	·
O=C(NNS(=O)(=O)c1ccc([N+](=O)[O-])cc1)c1ccccc1	3	0	-2	4	·
O=C(O)CC/C(=C\c1cc([N+](=O)[O-])ccc1Cl)c1nc2ccccc2s1	-4	5	1	2	2
CNC(CC(=O)c1ccc([N+](=O)[O-])cc1)C(Cl)(Cl)Cl (centres undefined)	91*	5	7	3	1
CC(C)C(c1nnnn1C1CCCCC1)N1CCOCC1 (centres undefined)	1	4	-4	1	1
CC1CCN(CC(=O)Nc2ccc(S(=O)(=O)N3CCC(C)CC3)cc2)CC1	-2	-1	-6	-1	1
O=C(N/N=C/C=C/c1ccco1)c1ccncc1	1	21	9	-8	3
COc1cc(/C=C2\SC(N3CCC(C)CC3)=NC2=O)ccc1O	11	1	0	63*	4
C#CCOCCOCCOCCNc1nc(N2CCN(C(=O)CCCCCCCCCCNC(=O)[C@H](CCCCN)n3cc(C[C@@H](C)CC)nn3)CC2)nc(N2CCN(C(=O)CCCCCCCCCCNC(=O)[C@@H]([C@H](C)O)n3cc(C)nn3)CC2)n1	77*	53*	43*	0	0
Cc1ccc(NC(=O)c2nc[nH]c2C(=O)NCCN(CCNC(=O)c2[nH]cnc2C(=O)Nc2ccc(C)cc2)CCNC(=O)c2[nH]cnc2C(=O)Nc2ccc(C)cc2)cc1	-2	1	38*	2	1
O=C(CN(c1cccc(Br)c1)S(=O)(=O)c1ccccc1)N/N=C/c1cc([N+](=O)[O-])ccc1O	7	0	47*	-13	0
CCN(CC)c1ccc(/C=N/NC(=S)NCc2ccccc2)c(O)c1	7	-9	9	-72	42*
CC(=O)Nc1ccc(OCc2cccc([N+](=O)[O-])c2)cc1	1	0	-5	1	0
CCc1ccc(N(CC(=O)NCCc2ccccc2)C(=O)CCC(=O)Nc2ccccn2)cc1	-11	-3	-6	0	1
SMILES	B2AR ag	ABHD5-PLIN5 inh	NadD block	SENP1 inh	GRK2 aptamer HTS
CCOC(=O)c1c(NC(C)=O)sc2c1CCC(C=NCCCN(CC)CC)=C2Sc1ccccc1	-921	48*	10	-21	0
C/C(=N\Nc1nc(-c2cc(C)ccc2C)cs1)c1cc2ccccc2oc1=O	-3	4	4	-5	3
CCn1cc(C(=O)NCCCOC(C)C)c(=O)c2cc(S(=O)(=O)N3CCC(C)CC3)ccc21	-3	-8	1	4	0
CCOC(=O)C1(C)CCN1C(=O)c1ccc(OC)c(C(F)(F)F)c1 (centres undefined)	·	-6	4	1	·
CCCOc1cccc(-c2nn(-c3ccccc3)cc2/C=C(\C#N)C(=O)NCCCn2ccnc2)c1	-14	-2	25	-44	0
CC(=O)NC(Cc1ccc(C(C)C)cc1)C(=O)NC1CCN(C(=O)c2cccc(C)c2)CC1 (centres undefined)	1	4	-5	-1	0
CCOC(=O)C(=O)Nc1cccc(C(=O)OCC)c1	64*	9	8	3	0
COc1ccc2c(c1OC)CN1CCc3cc4c(cc3[C@@H]1[C@@H]2O)OCO4	-8	-2	-2	42	1
CCOC(=O)C1=C(c2ccccc2)NC(=O)NC1c1cc(OC)c(OC)c(OC)c1 (centres undefined)	-2	4	0	-1	2
O=C(O)CN1C(=O)/C(=C\c2cccc(OCc3ccc(Cl)cc3Cl)c2)SC1=S	4	-2	30*	5	4
Cc1cc(C)c(S(=O)(=O)/N=C2\C=C(NS(=O)(=O)c3ccccc3)C(=O)c3ccccc32)c(C)c1	3	3	30*	2	2
CCS(=O)(=O)c1nn2c(N)c(/C=C3/C=CC(=O)C(OC)=C3)c(=O)nc2s1	7	1	-3	-24	0
Cc1ccc(C(=O)Nc2ccccc2)cc1S(=O)(=O)N1CCN(C)CC1	-5	-6	-2	-1	3
CN(Cc1cccs1)C(=O)CNC(=O)c1ccco1	9	-4	0	1	0
COC(=O)c1c(C)oc2ccc(N(C(=O)Oc3ccccc3)S(=O)(=O)c3ccc(Cl)c([N+](=O)[O-])c3)cc12	60*	0	31*	0	0
CC(C)COc1cccc(-c2cc(C(=O)N/N=C/c3ccncc3)c3ccccc3n2)c1	51*	0	17	0	0
NC(=O)c1c(NC(=O)C2CC=CCC2C(=O)O)sc2c1CCCCC2 (centres undefined)	3	-30	-2	-9	48*
O[C@@H]1[C@@H](O)C=C2CCN3Cc4cc5c(cc4[C@H]1C23)OCO5 (some centres undefined)	61*	7	-2	-2	0
CCN(CC)c1ccc2c(-c3ccc(S(=O)(=O)O)cc3S(=O)(=O)[O-])c3ccc(=[N+](CC)CC)cc-3oc2c1	-12	12	5	34*	0
CCOC(=O)C1=C(C)N(c2ccccc2)C(=O)/C1=C\c1cccs1	91*	3	-3	0	3
O=C(NCc1ccc(Cl)c(Cl)c1)c1cc(C2CCCCN2C(=O)OCCF)on1 (centres undefined)	·	2	-6	4	·
O=C1C(Cc2ccccc2)Nc2ncnc(N3CCc4ccccc4C3)c2N1Cc1ccc(Cl)cc1 (centres undefined)	10	2	63*	-29	·
COc1cccc(/C=N/NC(=O)C(=O)Nc2ccccc2OC(F)(F)C(F)F)c1O	-1	-2	17	35*	2
